Values belong to the compound of their own block, whether it stands above or below them.
Key:
[1] = target: T1, Estrogen receptor (Mus musculus) (UniProt O08537+P19785); assay: (§1) Uterotrophic effect in mice at 0 ug dose; assay type: functional, tissue-based; parameters: unit not given here; details: Uterus
In short: (§2)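 Immature female NMRI mice, 20 days old, 10 per group, given daily sc injections of 0.1 mL olive oil solution for 3 days. Uteri removed 24 h after the last dose, fixed in Bouin's solution, washed, dried and weighed. Antiestrogenic testing measured inhibition of estrone-stimulated uterine growth.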

[2] = target: T1, Estrogen receptor (Mus musculus); assay: Uterotrophic effect in BD2F mice bearing transplantable hormone dependent MXT at 1.33 mg dose; assay type: functional, tissue-based; details: Uterus
In short: (§3)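 MXT-bearing female BD2F1 mice (10 per group) dosed sc in olive oil three times weekly for 6 weeks from the day after tumor transplantation. Uteri excised at sacrifice and dry weight determined; values given as mean ± SD.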

[3] = organism: Mus musculus; assay: Relative average tumor wet weight in treated compared to untreated mice at 8 mg dose; assay type: functional
In short: (§4)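 Syngeneic female BD2F1 mice (8–10 weeks) received sc trocar implants of 1–2-mm³ MXT tumor pieces, 10 per group. Treatment began the next day: sc doses in olive oil (solution or suspension), three times weekly for 6 weeks. Tamoxifen-treated control group included. Tumor wet weight measured at sacrifice; expressed as % T/C versus untreated controls.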

[4] = target: T1, Estrogen receptor (Mus musculus); assay: (§5) Uterotrophic effect in mice at 0.1 ug dose; assay type: functional, tissue-based; parameters: unit not given here; details: Uterus; in short: as §2
[5] = target: T1, Estrogen receptor (Mus musculus); assay: (§6) Uterotrophic effect in mice at 1 ug dose; assay type: functional, tissue-based; parameters: unit not given here; details: Uterus; in short: as §2
[6] = target: T1, Estrogen receptor (Mus musculus); assay: Uterotrophic effect in BD2F mice bearing transplantable hormone dependent MXT at 8 mg dose; assay type: functional, tissue-based; details: Uterus; in short: as §3
[7] = organism: Mus musculus; assay: Relative average tumor wet weight in treated compared to untreated mice at 1.33 mg dose; assay type: functional
In short: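 MXT mammary tumor pieces of 1-2 mm³ from syngeneic donors were implanted sc by trocar into female BD2F₁ mice aged 8-10 weeks (20.0 ± 1.7 g), groups of 10. From the next day, compound in olive oil was given sc three times weekly for 6 weeks. Tumor wet weight was measured at the end and expressed as % T/C.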

[8] = target: T1, Estrogen receptor (Mus musculus); assay: (§7) Uterotrophic effect in mice at 10 ug dose; assay type: functional, tissue-based; parameters: unit not given here; details: Uterus; in short: as §2
[9] = target: T1, Estrogen receptor (Mus musculus); assay: Uterotrophic effect in BD2F mice bearing transplantable hormone dependent MXT at 4 mg dose; assay type: functional, tissue-based; details: Uterus; in short: as §3
[10] = organism: Mus musculus; assay: Relative average tumor wet weight in treated compared to untreated mice at 4 mg dose; assay type: functional; in short: as §4
[11] = target: T1, Estrogen receptor (Mus musculus); assay: as §6; assay type: functional, tissue-based; details: Uterus; in short: as §2
[12] = test system: Rattus norvegicus; assay: Initial tumor number in DMBA-Induced Hormone-Dependent Mammary Carcinoma in rats at 5 mg/kg dose; assay type: functional
[13] = test system: Rattus norvegicus; assay: Percent change in body weight in DMBA-Induced Hormone-Dependent Mammary Carcinoma rats at 2 mg/kg dose; assay type: functional
[14] = test system: Rattus norvegicus; assay: Initial in tumor number in DMBA-Induced Hormone-Dependent Mammary Carcinoma in rats at 2 mg/kg dose; assay type: functional
[15] = test system: Rattus norvegicus; assay: Percent complete remission in DMBA-Induced Hormone-Dependent Mammary Carcinoma in rats at 5 mg/kg dose; assay type: functional
[16] = target: T1, Estrogen receptor (Mus musculus); assay: Uterotrophic effect in mice at 25 ug dose; assay type: functional, tissue-based; parameters: unit not given here; details: Uterus; in short: as §2
[17] = organism: Mus musculus; assay: Relative average tumor wet weight in treated compared to untreated mice at 20 mg dose; assay type: functional; in short: as §4
[18] = test system: Rattus norvegicus; assay: Percent change in total tumor area in DMBA-Induced Hormone-Dependent Mammary Carcinoma rats at 5 mg/kg dose; assay type: functional
[19] = target: T1, Estrogen receptor (Mus musculus); assay: Anti-uterotrophic effect in mice at 1 ug dose; assay type: functional
In short: (§8)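 Immature female NMRI mice, 20 days old (14.5 ± 1.2 g), randomized into groups of 10. Each received a daily sc injection of compound in 0.1 mL olive oil for 3 days, given together with estrone. Uteri were taken 24 h after the last injection, fixed in Bouin's solution, washed, dried and weighed. The read-out was inhibition of estrone-stimulated uterine growth.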

[20] = target: T1, Estrogen receptor (Mus musculus); assay: Uterotrophic effect in mice at 1000 ug dose; assay type: functional, tissue-based; parameters: unit not given here; details: Uterus; in short: as §2
[21] = test system: Rattus norvegicus; assay: Percent partial remission in DMBA-Induced Hormone-Dependent Mammary Carcinoma in rats at 5 mg/kg dose; assay type: functional
[22] = target: T1, Estrogen receptor (Mus musculus); assay: Uterotrophic effect in BD2F mice bearing transplantable hormone dependent MXT at 20 mg dose; assay type: functional, tissue-based; details: Uterus; in short: as §3
[23] = test system: Rattus norvegicus; assay: Percent progression in DMBA-Induced Hormone-Dependent Mammary Carcinoma in rats at 2 mg/kg dose; assay type: functional
[24] = test system: Rattus norvegicus; assay: Final tumor number in DMBA-Induced Hormone-Dependent Mammary Carcinoma in rats at 2 mg/kg dose; assay type: functional
[25] = target: T1, Estrogen receptor (Mus musculus); assay: as §1; assay type: functional, tissue-based; parameters: unit not given here; details: Uterus; in short: as §2; remark: listed apart in the source
[26] = target: T1, Estrogen receptor (Mus musculus); assay: Anti-uterotrophic effect in mice at 100 ug dose; assay type: functional; in short: as §8
[27] = test system: Rattus norvegicus; assay: Percent change in total tumor area in DMBA-Induced Hormone-Dependent Mammary Carcinoma rats at 2 mg/kg dose; assay type: functional
[28] = target: T1, Estrogen receptor (Mus musculus); assay: Anti-uterotrophic effect in mice at 10 ug dose; assay type: functional; in short: as §8
[29] = target: T1, Estrogen receptor (Mus musculus); assay: Anti-uterotrophic effect in mice at 25 ug dose; assay type: functional; in short: as §8
[30] = target: T1, Estrogen receptor (Mus musculus); assay: (§9) Uterotrophic effect in mice at 100 ug dose; assay type: functional, tissue-based; details: Uterus; in short: as §2
[31] = target: T1, Estrogen receptor (Mus musculus); assay: as §5; assay type: functional, tissue-based; details: Uterus; in short: as §2
[32] = test system: Rattus norvegicus; assay: Percent complete remission in DMBA-Induced Hormone-Dependent Mammary Carcinoma in rats at 2 mg/kg dose; assay type: functional
[33] = test system: Rattus norvegicus; assay: Percent change in body weight in DMBA-Induced Hormone-Dependent Mammary Carcinoma rats at 5 mg/kg dose; assay type: functional
[34] = test system: Rattus norvegicus; assay: Percent unchanged tumors in DMBA-Induced Hormone-Dependent Mammary Carcinoma in rats at 2 mg/kg dose; assay type: functional
[35] = test system: Rattus norvegicus; assay: Percent unchanged tumors in DMBA-Induced Hormone-Dependent Mammary Carcinoma in rats at 5 mg/kg dose; assay type: functional
[36] = test system: Rattus norvegicus; assay: Final tumor number in DMBA-Induced Hormone-Dependent Mammary Carcinoma in rats at 5 mg/kg dose; assay type: functional
[37] = test system: Rattus norvegicus; assay: Percent progression in DMBA-Induced Hormone-Dependent Mammary Carcinoma model in rats at 5 mg/kg dose; assay type: functional
[38] = target: T1, Estrogen receptor (Mus musculus); assay: as §7; assay type: functional, tissue-based; details: Uterus; in short: as §2
[39] = target: T1, Estrogen receptor (Mus musculus); assay: as §9; assay type: functional, tissue-based; parameters: unit not given here; details: Uterus; in short: as §2
[40] = test system: Rattus norvegicus; assay: Percent partial remission in DMBA-Induced Hormone-Dependent Mammary Carcinoma in rats at 2 mg/kg dose; assay type: functional

T1 sequence (O08537 whole entry, looked up): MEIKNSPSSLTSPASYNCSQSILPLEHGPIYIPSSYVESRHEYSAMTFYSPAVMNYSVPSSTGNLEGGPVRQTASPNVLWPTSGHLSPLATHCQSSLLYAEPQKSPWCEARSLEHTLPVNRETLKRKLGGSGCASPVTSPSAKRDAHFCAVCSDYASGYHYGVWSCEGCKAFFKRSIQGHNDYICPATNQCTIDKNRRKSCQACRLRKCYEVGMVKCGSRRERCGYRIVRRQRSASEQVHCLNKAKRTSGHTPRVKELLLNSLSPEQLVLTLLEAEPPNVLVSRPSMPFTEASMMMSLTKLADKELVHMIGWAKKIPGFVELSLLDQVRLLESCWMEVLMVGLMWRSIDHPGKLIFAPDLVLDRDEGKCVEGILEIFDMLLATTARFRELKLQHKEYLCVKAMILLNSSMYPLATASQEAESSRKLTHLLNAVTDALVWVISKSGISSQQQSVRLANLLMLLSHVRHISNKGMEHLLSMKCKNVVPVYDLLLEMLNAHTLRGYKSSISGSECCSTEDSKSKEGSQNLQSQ
T1 sequence (P19785 whole entry, looked up): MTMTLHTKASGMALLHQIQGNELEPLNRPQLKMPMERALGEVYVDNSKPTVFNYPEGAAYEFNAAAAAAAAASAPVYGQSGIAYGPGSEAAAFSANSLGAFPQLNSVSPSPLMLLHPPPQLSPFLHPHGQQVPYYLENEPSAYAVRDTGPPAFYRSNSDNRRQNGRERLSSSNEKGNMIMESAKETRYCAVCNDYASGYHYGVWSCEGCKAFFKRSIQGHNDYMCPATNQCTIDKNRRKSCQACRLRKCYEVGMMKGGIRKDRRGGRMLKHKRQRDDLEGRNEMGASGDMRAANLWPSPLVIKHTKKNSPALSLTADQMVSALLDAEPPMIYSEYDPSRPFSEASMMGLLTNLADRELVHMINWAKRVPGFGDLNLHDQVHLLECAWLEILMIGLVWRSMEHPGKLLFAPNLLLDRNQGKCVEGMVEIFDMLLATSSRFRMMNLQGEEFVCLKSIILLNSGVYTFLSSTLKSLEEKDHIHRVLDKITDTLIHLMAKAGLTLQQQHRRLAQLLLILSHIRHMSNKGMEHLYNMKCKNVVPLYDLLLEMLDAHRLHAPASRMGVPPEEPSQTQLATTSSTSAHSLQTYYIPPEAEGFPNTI

Effect [1]: 13.7
Effect [2]: 182
Effect [4]: 56.4
Effect [5]: 52.6
Effect [6]: 169
Effect [8]: 38.2
Effect [9]: 179
SMILES: Oc1ccc(/C(=C(/c2ccc(O)cc2)C(F)(F)F)C(F)(F)F)cc1
TC [3]: 5.2%
TC [7]: 10.4%
TC [10]: 5.5%

Effect [11]: 31.4
Effect [1]: 10.8
Effect [16]: 28.8
Effect [4]: 10.1
Effect [5]: 15.4
inhibition [19]: 36.6%
Effect [20]: 36
Effect [8]: 19.8
Effect [22]: 90.1
Effect [25]: 13.3
inhibition [26]: 18%
inhibition [28]: 34.5%
inhibition [29]: 45.5%
Effect [30]: 36.7
Effect [31]: 10.1
Effect [9]: 84
Effect [38]: 32
Effect [39]: 34.8
SMILES: Oc1cccc([C@H]([C@H](c2cccc(O)c2)C(F)(F)F)C(F)(F)F)c1
No. of tumors [12]: 23
Change in weight [13]: -1.1%
No. of tumors [14]: 21
Tumors [15]: 21%
TC [17]: 10.9%
Change in tumor area % [18]: 166%
Tumors [21]: 12%
Tumors [23]: 47%
No. of tumors [24]: 19
Change in tumor area % [27]: 165%
Tumors [32]: 15%
Change in weight [33]: -0.4%
Tumors [34]: 28%
Tumors [35]: 29%
No. of tumors [36]: 11
Change in weight [37]: 38%
Tumors [40]: 10%
TC [10]: 23.9%
